Measurements as given in ChEMBL document CHEMBL1136581, “Synthesis of dopamine transporter selective 3-[2-(diarylmethoxyethylidene)]-8-alkylaryl-8-azabicyclo[3.2.1]octanes” (Bioorg Med Chem Lett, 2003).

How the values were obtained:
[1] = target: Sodium-dependent dopamine transporter (Rattus norvegicus, UniProt P23977); experiment: Binding affinity at dopamine transporter from rat caudate-putamen tissue by [3H]WIN-35428 displacement.
How it was run: (§1)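 Compounds were tested as oxalate salts. Ki values are the mean ± SEM of three experiments, each run in triplicate.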

[2] = target: Sodium-dependent serotonin transporter (Rattus norvegicus, UniProt P31652); experiment: Binding affinity at serotonin transporter from rat caudate-putamen tissue by [3H]WIN-35428 displacement.; format: tissue-based; how it was run: as §1
Sodium-dependent serotonin transporter, sequence (P31652 whole entry): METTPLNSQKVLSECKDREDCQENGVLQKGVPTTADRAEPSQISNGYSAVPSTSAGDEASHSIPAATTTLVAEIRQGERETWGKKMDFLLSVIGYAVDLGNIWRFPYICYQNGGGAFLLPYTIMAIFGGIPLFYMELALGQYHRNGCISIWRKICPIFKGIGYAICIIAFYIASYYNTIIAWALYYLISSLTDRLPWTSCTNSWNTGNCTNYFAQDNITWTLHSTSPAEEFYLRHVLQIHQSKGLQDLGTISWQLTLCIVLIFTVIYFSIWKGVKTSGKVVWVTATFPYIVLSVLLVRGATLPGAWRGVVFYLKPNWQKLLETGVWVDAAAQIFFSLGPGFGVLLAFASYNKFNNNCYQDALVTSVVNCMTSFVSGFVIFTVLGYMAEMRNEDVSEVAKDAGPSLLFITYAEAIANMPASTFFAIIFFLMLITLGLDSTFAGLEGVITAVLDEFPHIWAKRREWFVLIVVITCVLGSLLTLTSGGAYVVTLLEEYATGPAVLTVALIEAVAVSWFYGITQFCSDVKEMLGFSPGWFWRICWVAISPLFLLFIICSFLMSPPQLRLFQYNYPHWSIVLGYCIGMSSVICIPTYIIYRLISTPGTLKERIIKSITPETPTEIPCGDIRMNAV

[3] = target: Monoamine transporters; serotonin & dopamine (Rattus norvegicus) (UniProt P31652+P23977); experiment: Binding affinity towards serotonin transporter compared to dopamine transporter.; format: protein assay
Monoamine transporters; serotonin & dopamine (Rattus norvegicus), sequence (P23977 whole entry, looked up): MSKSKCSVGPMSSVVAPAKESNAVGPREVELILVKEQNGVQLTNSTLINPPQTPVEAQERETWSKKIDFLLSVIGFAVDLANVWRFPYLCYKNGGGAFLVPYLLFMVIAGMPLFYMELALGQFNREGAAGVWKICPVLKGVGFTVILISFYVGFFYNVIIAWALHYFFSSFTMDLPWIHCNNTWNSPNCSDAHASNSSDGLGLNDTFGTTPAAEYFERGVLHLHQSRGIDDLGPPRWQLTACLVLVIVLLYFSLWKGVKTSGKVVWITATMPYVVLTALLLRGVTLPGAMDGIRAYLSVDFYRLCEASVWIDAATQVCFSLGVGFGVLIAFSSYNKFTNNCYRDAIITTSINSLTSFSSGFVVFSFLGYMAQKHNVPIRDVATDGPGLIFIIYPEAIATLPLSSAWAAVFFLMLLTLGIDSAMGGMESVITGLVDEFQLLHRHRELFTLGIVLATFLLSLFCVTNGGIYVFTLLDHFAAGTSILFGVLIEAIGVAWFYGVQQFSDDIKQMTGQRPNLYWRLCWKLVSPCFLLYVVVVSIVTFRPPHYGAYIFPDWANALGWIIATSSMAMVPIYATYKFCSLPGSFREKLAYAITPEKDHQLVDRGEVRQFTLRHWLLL
Monoamine transporters; serotonin & dopamine (Rattus norvegicus), sequence (P31652 whole entry, looked up): as the sequence (P31652 whole entry) above

Sodium-dependent dopamine transporter, sequence (P23977 whole entry): as the sequence (P23977 whole entry, looked up) above

SMILES | Ki [1] [nM] | Ki [2] [nM] | Ratio [3]
Oc1cccc(CN2C3CCC2CC(CCOC(c2ccc(F)cc2)c2ccc(F)cc2)C3)c1 (configuration not stated) | 20 | 651 | 33
Clc1ccc(C(OCCC2CC3CCC(C2)N3Cc2ccccc2)c2ccc(Cl)cc2)cc1 (configuration not stated) | 91 | 822 | 9
Fc1ccc(C(OCC=C2CC3CCC(C2)N3Cc2ccccc2)c2ccc(F)cc2)cc1 | – | 2220 | 281
Clc1ccc(C(OCCC2CC3CCC(C2)N3CCCc2ccccc2)c2ccc(Cl)cc2)cc1 (configuration not stated) | 50 | 177 | 4
c1ccc(CN2C3CCC2CC(CCOC(c2ccccc2)c2ccccc2)C3)cc1 (configuration not stated) | – | 4780 | 48
Clc1ccc(C(OCCC2CC3CCC(C2)N3CCCc2ccccc2)c2ccccc2)cc1 (configuration not stated) | 30 | 374 | 12
Fc1ccc(C(OCCC2CC3CCC(C2)N3Cc2ccccc2)c2ccc(F)cc2)cc1 (configuration not stated) | 5.7 | 1430 | 251
C(COC(c1ccccc1)c1ccccc1)=C1CC2CCC(C1)N2Cc1ccccc1 | 48 | 5420 | 113
Oc1ccc(CN2C3CCC2CC(CCOC(c2ccc(F)cc2)c2ccc(F)cc2)C3)cc1 (configuration not stated) | 30 | 809 | 27
CN1C2CCC1CC(CCOC(c1ccc(F)cc1)c1ccc(F)cc1)C2 (configuration not stated) | 31 | 2470 | 80
CN1[C@@H]2CC[C@H]1C[C@@H](CCOC(c1ccccc1)c1ccccc1)C2 | 58 | 14100 | 243
CN1C2CCC1CC(CCOC(c1ccccc1)c1ccc(Cl)cc1)C2 (configuration not stated) | – | 3430 | 71
CN1C2CCC1CC(CCOC(c1ccc(Cl)cc1)c1ccc(Cl)cc1)C2 (configuration not stated) | 18 | 1160 | 64
Fc1ccc(C(OCC=C2CC3CCC(C2)N3CCCc2ccccc2)c2ccc(F)cc2)cc1 | 3.7 | 562 | 152
Fc1ccc(C(OCC[C@H]2C[C@H]3CC[C@@H](C2)N3CCCc2ccccc2)c2ccc(F)cc2)cc1 | 7.4 | 175 | –
Clc1ccc(C(OCCC2CC3CCC(C2)N3Cc2ccccc2)c2ccccc2)cc1 (configuration not stated) | 82 | 1940 | 24
c1ccc(CCCN2[C@@H]3CC[C@H]2C[C@@H](CCOC(c2ccccc2)c2ccccc2)C3)cc1 | 18 | 750 | 42
